For seven compounds, MIC and IC50 results are on record in ChEMBL document CHEMBL1123152, “Synthesis, structure, and antitumor and antiviral activities of a series of 5-halouridine cyclic 3',5'-monophosphates” (1986).

Values after ≈ are worked out from the molar mass of the structure shown.

The subject of one assay is Human alphaherpesvirus 2. The assay can be described thus: Antiviral activity against Herpes Simplex Virus-2(196).
Conditions: not given
It counts as functional. The method, boiled down: (§1)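 Primary rabbit kidney cell cultures infected with virus. Value is the minimum concentration that reduces virus-induced cytopathogenicity by 50%. Cytotoxicity was scored as a microscopically detectable alteration of normal cell morphology.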
With `O=c1[nH]c(=O)n([C@@H]2O[C@@H]3COP(=O)(O)O[C@H]3[C@H]2O)cc1F`, the MIC is more than 100 µg/mL.

For `O=c1[nH]c(=O)n([C@@H]2O[C@@H]3COP(=O)(O)O[C@H]3[C@H]2O)cc1Cl`, the MIC was more than 400 µg/mL.

Regarding `O=c1[nH]c(=O)n([C@@H]2O[C@@H]3COP(=O)(O)O[C@H]3[C@H]2O)cc1Br`, the MIC is more than 200 µg/mL.

As to `O=c1[nH]c(=O)n([C@H]2C[C@H](O)[C@@H](CO)O2)cc1/C=C/Br` [BRIVUDINE], the MIC amounted to 100 µg/mL (≈ 300 µM).

In another assay the test system is Human alphaherpesvirus 2. Briefly: Antiviral activity against Herpes Simplex Virus-2(G). It counts as functional.
Conditions: not given
The method, boiled down: as §1
In turn, `O=c1[nH]c(=O)n([C@@H]2O[C@@H]3COP(=O)(O)O[C@H]3[C@H]2O)cc1F` displayed an MIC of more than 100 µg/mL.

In the case of `O=c1[nH]c(=O)n([C@@H]2O[C@@H]3COP(=O)(O)O[C@H]3[C@H]2O)cc1Cl`, the MIC was more than 400 µg/mL.

`O=c1[nH]c(=O)n([C@@H]2O[C@@H]3COP(=O)(O)O[C@H]3[C@H]2O)cc1Br` returned an MIC of more than 200 µg/mL.

`O=c1[nH]c(=O)n([C@H]2C[C@H](O)[C@@H](CO)O2)cc1/C=C/Br` [BRIVUDINE] displayed an MIC of 1 µg/mL (≈ 3 µM).

The next assay concerns Human alphaherpesvirus 2. The assay can be described thus: Antiviral activity against Herpes Simplex Virus-2(Lyons). It counts as functional.
Conditions: not given
The method, boiled down:
as §1
Take `O=c1[nH]c(=O)n([C@@H]2O[C@@H]3COP(=O)(O)O[C@H]3[C@H]2O)cc1F`: the MIC was more than 100 µg/mL.

Take `O=c1[nH]c(=O)n([C@@H]2O[C@@H]3COP(=O)(O)O[C@H]3[C@H]2O)cc1Cl`: the MIC was more than 400 µg/mL.

Consider `O=c1[nH]c(=O)n([C@@H]2O[C@@H]3COP(=O)(O)O[C@H]3[C@H]2O)cc1Br`, for which the MIC is 150 µg/mL (≈ 390 µM).

As to `O=c1[nH]c(=O)n([C@H]2C[C@H](O)[C@@H](CO)O2)cc1/C=C/Br` [BRIVUDINE], the MIC came out at 1 µg/mL (≈ 3 µM).

A further assay has as its system Human alphaherpesvirus 1. The assay can be described thus: Antiviral activity against Herpes Simplex Virus-1 (KOS). It counts as functional.
Conditions: not given
The essentials: as §1
As to `O=c1[nH]c(=O)n([C@@H]2O[C@@H]3COP(=O)(O)O[C@H]3[C@H]2O)cc1F`, the MIC is more than 100 µg/mL.

Consider `O=c1[nH]c(=O)n([C@@H]2O[C@@H]3COP(=O)(O)O[C@H]3[C@H]2O)cc1Cl`, for which the MIC is more than 400 µg/mL.

For `O=c1[nH]c(=O)n([C@@H]2O[C@@H]3COP(=O)(O)O[C@H]3[C@H]2O)cc1Br`, the MIC was more than 200 µg/mL.

Regarding `O=c1[nH]c(=O)n([C@H]2C[C@H](O)[C@@H](CO)O2)cc1/C=C/Br` [BRIVUDINE], the MIC was found to be 0.02 µg/mL (≈ 0.06 µM).

In another assay the test system is Human alphaherpesvirus 1. Briefly: Antiviral activity against Herpes Simplex Virus-1 (McIntyre). It counts as functional.
Conditions: not given
The essentials:
as §1
For the compound `O=c1[nH]c(=O)n([C@@H]2O[C@@H]3COP(=O)(O)O[C@H]3[C@H]2O)cc1F`, the MIC was more than 100 µg/mL.

The compound `O=c1[nH]c(=O)n([C@@H]2O[C@@H]3COP(=O)(O)O[C@H]3[C@H]2O)cc1Cl` returned an MIC of more than 400 µg/mL.

Compound `O=c1[nH]c(=O)n([C@@H]2O[C@@H]3COP(=O)(O)O[C@H]3[C@H]2O)cc1Br` registered an MIC of 200 µg/mL (≈ 519 µM).

For `O=c1[nH]c(=O)n([C@H]2C[C@H](O)[C@@H](CO)O2)cc1/C=C/Br` [BRIVUDINE], the MIC is 0.02 µg/mL (≈ 0.06 µM).

A further assay deals with L1210. The assay can be described thus: Cytostatic activity against proliferation of L1210/0 cells (murine leukemia L1210 cells). It counts as functional. Conditions: Mus musculus, read-out: ID50 (the source's name). The essentials: (§2)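 Tumor cell proliferation assay. L1210/0 is the parental murine leukemia line and Raji/0 the parental human lymphoblast line, with a deoxythymidine kinase deficient Raji subline. Value is the ID50, the dose that inhibits cell proliferation by 50%.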
For `O=c1[nH]c(=O)n([C@@H]2O[C@@H]3COP(=O)(O)O[C@H]3[C@H]2O)cc1F`, the IC50 is 0.34 µg/mL (≈ 1.05 µM).

In the case of `O=c1[nH]cc(Br)c(=O)[nH]1` [5-BROMOURACIL], the IC50 was more than 1000 µg/mL.

As for `O=c1[nH]c(=O)n([C@@H]2O[C@@H]3COP(=O)(O)O[C@H]3[C@H]2O)cc1Cl`, the IC50 is more than 1000 µg/mL.

As to `O=c1[nH]c(=O)n([C@@H]2O[C@@H]3COP(=O)(O)O[C@H]3[C@H]2O)cc1Br`, the IC50 was determined as 315 µg/mL (≈ 818 µM).

For the compound `O=c1[nH]c(=O)n(C2O[C@H](CO)[C@@H](O)[C@@H]2O)cc1I` (stereo partly specified), the IC50 is more than 1000 µg/mL.

Consider `O=c1[nH]c(=O)n([C@@H]2O[C@H](CO)[C@@H](O)[C@H]2O)cc1F` [5-FLUOROURIDINE], for which the IC50 was found to be 0.013 µg/mL (≈ 0.0496 µM).

A further assay deals with L1210. Briefly: Cytostatic activity against proliferation of L1210/BdU cells (deoxythymidine kinase deficient L1210 cells). It counts as functional. As to conditions: Mus musculus, read-out: ID50 (the source's name). The essentials:
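Murine L1210 subline deficient in deoxythymidine kinase (L1210/BdU), selected for growth in 260 μg/mL 5-bromo-dU. Proliferation assay; value is the ID50, the dose that inhibits tumor cell proliferation by 50%.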
On to `O=c1[nH]c(=O)n([C@@H]2O[C@@H]3COP(=O)(O)O[C@H]3[C@H]2O)cc1F`, for which the IC50 turned out to be 0.332 µg/mL (≈ 1.02 µM).

Turning to `O=c1[nH]cc(Br)c(=O)[nH]1` [5-BROMOURACIL], the IC50 is more than 1000 µg/mL.

Consider `O=c1[nH]c(=O)n([C@@H]2O[C@@H]3COP(=O)(O)O[C@H]3[C@H]2O)cc1Cl`, for which the IC50 is more than 1000 µg/mL.

Take `O=c1[nH]c(=O)n([C@@H]2O[C@@H]3COP(=O)(O)O[C@H]3[C@H]2O)cc1Br`: the IC50 turned out to be 294 µg/mL (≈ 764 µM).

Turning to `O=c1[nH]c(=O)n(C2O[C@H](CO)[C@@H](O)[C@@H]2O)cc1I` (stereo partly specified), the IC50 was more than 1000 µg/mL.

On to `O=c1[nH]c(=O)n([C@@H]2O[C@H](CO)[C@@H](O)[C@H]2O)cc1F` [5-FLUOROURIDINE], for which the IC50 came out at 0.019 µg/mL (≈ 0.0725 µM).

Another assay relates to Raji. The assay can be described thus: Cytostatic activity against proliferation of Raji/0 cells (human lymphoblast Raji cells). It counts as functional. As to conditions: read-out: ID50 (the source's name). The essentials:
as §2
With `O=c1[nH]c(=O)n([C@@H]2O[C@@H]3COP(=O)(O)O[C@H]3[C@H]2O)cc1F`, the IC50 stood at 0.416 µg/mL (≈ 1.28 µM).

For `O=c1[nH]cc(Br)c(=O)[nH]1` [5-BROMOURACIL], the IC50 is more than 1000 µg/mL.

In the case of `O=c1[nH]c(=O)n([C@@H]2O[C@@H]3COP(=O)(O)O[C@H]3[C@H]2O)cc1Cl`, the IC50 is 278 µg/mL (≈ 816 µM).

For the compound `O=c1[nH]c(=O)n([C@@H]2O[C@@H]3COP(=O)(O)O[C@H]3[C@H]2O)cc1Br`, the IC50 was 210 µg/mL (≈ 545 µM).

As for `O=c1[nH]c(=O)n(C2O[C@H](CO)[C@@H](O)[C@@H]2O)cc1I` (stereo partly specified), the IC50 is 639 µg/mL (≈ 1730 µM).

Take `O=c1[nH]c(=O)n([C@@H]2O[C@H](CO)[C@@H](O)[C@H]2O)cc1F` [5-FLUOROURIDINE]: the IC50 is 0.023 µg/mL (≈ 0.0877 µM).

The test system of a further assay is Raji. Briefly: Cytostatic activity against proliferation of Raji/TK cells (deoxythymidine kinase deficient Raji cells). It counts as functional. As to conditions: Homo sapiens, read-out: ID50 (the source's name). The method, boiled down:
as §2
For the compound `O=c1[nH]c(=O)n([C@@H]2O[C@@H]3COP(=O)(O)O[C@H]3[C@H]2O)cc1F`, the IC50 was determined as 1.64 µg/mL (≈ 5.06 µM).

For the compound `O=c1[nH]cc(Br)c(=O)[nH]1` [5-BROMOURACIL], the IC50 was more than 1000 µg/mL.

As for `O=c1[nH]c(=O)n([C@@H]2O[C@@H]3COP(=O)(O)O[C@H]3[C@H]2O)cc1Cl`, the IC50 is 369 µg/mL (≈ 1080 µM).

Take `O=c1[nH]c(=O)n([C@@H]2O[C@@H]3COP(=O)(O)O[C@H]3[C@H]2O)cc1Br`: the IC50 is 241 µg/mL (≈ 626 µM).

As to `O=c1[nH]c(=O)n(C2O[C@H](CO)[C@@H](O)[C@@H]2O)cc1I` (stereo partly specified), the IC50 came to 738 µg/mL (≈ 1990 µM).

With `O=c1[nH]c(=O)n([C@@H]2O[C@H](CO)[C@@H](O)[C@H]2O)cc1F` [5-FLUOROURIDINE], the IC50 is 0.085 µg/mL (≈ 0.324 µM).

The test system of another assay is Vesicular stomatitis virus. The assay can be described thus: Antiviral activity against vesicular stomatitis virus. It counts as functional.
Conditions: not given
The essentials:
as §1
Take `O=c1[nH]c(=O)n([C@@H]2O[C@@H]3COP(=O)(O)O[C@H]3[C@H]2O)cc1F`: the MIC came out at 150 µg/mL (≈ 463 µM).

On to `O=c1[nH]c(=O)n([C@@H]2O[C@@H]3COP(=O)(O)O[C@H]3[C@H]2O)cc1Cl`, for which the MIC was more than 400 µg/mL.

As to `O=c1[nH]c(=O)n([C@@H]2O[C@@H]3COP(=O)(O)O[C@H]3[C@H]2O)cc1Br`, the MIC is more than 200 µg/mL.

Turning to `O=c1[nH]c(=O)n([C@H]2C[C@H](O)[C@@H](CO)O2)cc1/C=C/Br` [BRIVUDINE], the MIC is more than 400 µg/mL.

The test system of the next assay is Vaccinia virus. Briefly: Antiviral activity against vaccinia virus. It counts as functional. Conditions: Orthopoxvirus vaccinia. The essentials:
as §1
For the compound `O=c1[nH]c(=O)n([C@@H]2O[C@@H]3COP(=O)(O)O[C@H]3[C@H]2O)cc1F`, the MIC is 20 µg/mL (≈ 61.7 µM).

`O=c1[nH]c(=O)n([C@@H]2O[C@@H]3COP(=O)(O)O[C@H]3[C@H]2O)cc1Cl` yielded an MIC of more than 400 µg/mL.

The compound `O=c1[nH]c(=O)n([C@@H]2O[C@@H]3COP(=O)(O)O[C@H]3[C@H]2O)cc1Br` registered an MIC of more than 200 µg/mL.

`O=c1[nH]c(=O)n([C@H]2C[C@H](O)[C@@H](CO)O2)cc1/C=C/Br` [BRIVUDINE] had an MIC of 2 µg/mL (≈ 6 µM).

A further assay relates to Human alphaherpesvirus 1. Briefly: Antiviral activity against Herpes Simplex Virus-1 (F). It counts as functional.
Conditions: not given
The method, boiled down:
as §1
In the case of `O=c1[nH]c(=O)n([C@@H]2O[C@@H]3COP(=O)(O)O[C@H]3[C@H]2O)cc1F`, the MIC was more than 100 µg/mL.

Take `O=c1[nH]c(=O)n([C@@H]2O[C@@H]3COP(=O)(O)O[C@H]3[C@H]2O)cc1Cl`: the MIC was more than 400 µg/mL.

The compound `O=c1[nH]c(=O)n([C@@H]2O[C@@H]3COP(=O)(O)O[C@H]3[C@H]2O)cc1Br` registered an MIC of more than 200 µg/mL.

In turn, `O=c1[nH]c(=O)n([C@H]2C[C@H](O)[C@@H](CO)O2)cc1/C=C/Br` [BRIVUDINE] showed an MIC of 0.02 µg/mL (≈ 0.06 µM).
